By inhibition in vivo is commonly meant the percentage by which the read-out fell short of the control. Low readings indicate little suppression, high ones strong suppression. The term logP denotes the decadic logarithm of the partition coefficient of the neutral form, usually between octanol and water. A higher logP goes with a more lipophilic compound.

The results in this text go back to ChEMBL document CHEMBL1121426, “Structure-activity study of antiulcerous and antiinflammatory drugs by discriminant analysis” (J Med Chem, 1980).

One series has as its system Rattus norvegicus. Kind of series: Antiulcer activity in rat at the dose of 20 mg/kg administered intraperitoneally. In kind it is functional. Particulars: ip, route intraperitoneal. The essentials:
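Pyloric ligation was done under ether on Wistar-King rats (200-250 g, 10 per group) fasted 24 h. Drug was suspended at 10 mg/mL in 0.9% saline with a trace of Tween 80 and given ip at 20 mg/kg; controls received saline. Forestomach ulcers were scored macroscopically 18 h later as an ulcer index. Percent inhibition was taken versus the mean control index; error <±10%.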

Series [1] in a line: Partition coefficient (logP). The conditions noted are these: octanol/water. In kind it is physicochemical.

For the compound `Nc1nc(N)nc(-c2cc(F)ccc2Cl)n1`, testing at 20 mg/kg in the series with Rattus norvegicus gave an inhibition in vivo of 78%. This compound registered a logP in series [1] of 1.38.
On the same counts, the results for `Nc1nc(N)nc(-c2ccc(Cl)cc2Br)n1` are 96% and 2.09.
The compound `CCc1ccccc1-c1nc(N)nc(N)n1` came in with an inhibition in vivo at 20 mg/kg with Rattus norvegicus of 20%. Further, the logP in series [1] amounted to 1.65.
The compound `Nc1nc(N)nc(-c2ccccc2[N+](=O)[O-])n1` showed an inhibition in vivo at 20 mg/kg in the series with Rattus norvegicus of 11%. This compound showed a logP in series [1] of 0.49.
`CSc1cccc(-c2nc(N)nc(N)n2)c1` had an inhibition in vivo at 20 mg/kg in the series with Rattus norvegicus of 49%. In series [1], this compound displayed a logP of 2.16.
